{
  "source": "paper PMC9398498",
  "about": "(Gastric Cancer, 2022)",
  "key": {"GISTs": {"test_system": "GISTs", "conditions": "cited from earlier work"}, "SPK1": {"test_system": "SPK1", "conditions": "SPK1 compared to SPK2; cited from earlier work"}, "[1]": {"test_system": "GIST-T1 and GIST-T1/IMR cells", "assay": "Cell scratch assay", "type": "cell-based", "conditions": "DMS (10 µM, 5 h) pretreatment then IM (20 µM) vs only IM treatment, P < 0.01"}, "[2]": {"test_system": "S1P, SPK1 and ABCC1 protein expression", "assay": "Western blot of SPK1/S1P proteins", "type": "cell-based", "conditions": "after DMS blockage for 5 h", "summary_of_the_method": "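Lysates of parental and resistant GIST-T1 cells were probed with rabbit polyclonal anti-S1P, anti-SPK1 and anti-β-actin antibodies, plus anti-ABCC1. Bands were visualised by enhanced chemiluminescence.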"}, "[3]": {"test_system": "GIST-T1 and GIST-T1/IMR cells", "assay": "Transwell chamber invasion assay", "type": "cell-based", "conditions": "DMS pretreatment and then IM treatment, within 48 h", "summary_of_the_method": "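Parental and resistant GIST-T1 cells in RPMI 1640 with 15% FBS (37 °C, 5% CO2) were tested in a transwell chamber. Invasion within 48 h was counted as transmembrane cells.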"}, "GIST-T1/IMR cells": {"test_system": "GIST-T1/IMR cells", "assay": "Cell cycle analysis, GIST-T1/IMR", "type": "cell-based", "conditions": "DMS with IM vs only IM, P < 0.01"}, "[4]": {"test_system": "GIST-T1 and GIST-T1/IMR cells", "assay": "Cell apoptosis analysis", "type": "cell-based"}, "[5]": {"test_system": "GIST-T1 and GIST-T1/IMR cells", "assay": "Longitudinal migration through uncoated Matrigel", "type": "cell-based", "conditions": "both cell lines", "summary_of_the_method": "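Parental and resistant GIST-T1 cells were grown in RPMI 1640 with 15% FBS at 37 °C, 5% CO2. Vertical migration was scored as the number of cells passing through uncoated Matrigel.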"}, "[6]": {"test_system": "GIST-T1 and GIST-T1/IMR cells", "assay": "Plate colony formation experiment", "type": "cell-based", "conditions": "P < 0.01"}, "GIST-T1 cells": {"test_system": "GIST-T1 cells", "assay": "Cell cycle analysis, GIST-T1", "type": "cell-based", "conditions": "P < 0.01"}, "[7]": {"assay": "Therapeutic drug monitoring", "type": "in vivo, human", "conditions": "400 mg/qd; for concentration at 22 h: both, human, plasma, oral, Plasma concentration", "summary_of_the_method": "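Patients on oral drug 400 mg once daily for over 1 month (steady state) took the dose at about 12:00. Peripheral venous blood was drawn about 10:00 next morning into anticoagulant tubes and centrifuged at 5000 rpm for 5 min. Plasma was stored at −20 °C, protein-precipitated, centrifuged and injected directly for 2D-LC-UV quantitation.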"}, "[8]": {"conditions": "cited from earlier work"}},
  "note": "Where a name gives a salt, the structure may show the parent alone. Read-outs that look alike come from different tables or passages of the source.",
  "data": [
    {"smiles": "CCN(CC)CCNC(=O)c1c(C)[nH]c(/C=C2\\C(=O)Nc3ccc(F)cc32)c1C", "note": "[sunitinib]", "values": [
      {"measurement": "median PFS", "setting": "GISTs; use after IM resistance", "value": 9.9, "unit": "months"},
      {"measurement": "objective response rate", "setting": "GISTs; use after IM resistance", "value": 5.5, "unit": "%"}
    ]},
    {"smiles": "CCCCCCCCCCCCC/C=C/[C@@H](O)[C@H](CO)N(C)C", "note": "[DMS, N,N-dimethylsphingosine]", "values": [
      {"measurement": "inhibitory activity on sphingosine kinases", "setting": "SPK1", "value": "high inhibitory activity on SPK1 compared to SPK2"},
      {"measurement": "scratch healing rate", "setting": "[1]", "value": "significantly decreased"},
      {"measurement": "protein levels of S1P, ABCC1 and SPK1", "setting": "[2]", "value": "decreased"},
      {"measurement": "number of transmembrane cells", "setting": "[3]", "value": "further reduced dramatically"},
      {"measurement": "proportion of G0/G1 phase", "setting": "GIST-T1/IMR cells", "value": "significantly lower"},
      {"measurement": "apoptosis rate", "setting": "[4]; after DMS interference vs cells without DMS treatment", "value": "significantly higher"},
      {"measurement": "ability of longitudinal migration", "setting": "[5]; DMS pretreatment with IM", "value": "further block"},
      {"measurement": "Colony formation ability", "setting": "[6]; DMS pretreatment vs IM intervention's group", "value": "further reduced"},
      {"measurement": "proportion of G0/G1 phase", "setting": "GIST-T1 cells; GIST-T1, DMS with IM vs only IM", "value": "significantly lower"}
    ]},
    {"smiles": "Cc1ccc(NC(=O)c2ccc(CN3CCN(C)CC3)cc2)cc1Nc1nccc(-c2cccnc2)n1", "note": "[IM, Imatinib mesylate]", "values": [
      {"measurement": "difference between the highest and lowest IM concentration", "setting": "[7]; 29 patients", "value": "more than 12 fold"},
      {"measurement": "concentration at 22 h", "setting": "[7]; OCT1 1022C > T (rs 2282143) CC, n=22", "value": "1510 ± 842", "unit": "ng/mL"},
      {"measurement": "concentration at 22 h", "setting": "[7]; OCT1 1022C > T (rs 2282143) TC, n=7", "value": "1750 ± 1090", "unit": "ng/mL"},
      {"measurement": "concentration at 22 h", "setting": "[7]; OCT1 1222 A > G (rs628031) AA, n=1", "value": 300, "unit": "ng/mL"},
      {"measurement": "concentration at 22 h", "setting": "[7]; OCT1 1222 A > G (rs628031) AG, n=10", "value": "1820 ± 1010", "unit": "ng/mL"},
      {"measurement": "concentration at 22 h", "setting": "[7]; OCT1 1222 A > G (rs628031) GG, n=18", "value": "1500 ± 798", "unit": "ng/mL"},
      {"measurement": "concentration at 22 h", "setting": "[7]; OCT1 1386C > A (rs 622342) AA, n=24", "value": "1580 ± 801", "unit": "ng/mL"},
      {"measurement": "concentration at 22 h", "setting": "[7]; OCT1 1386C > A (rs 622342) AC, n=5", "value": "1490 ± 1380", "unit": "ng/mL"},
      {"measurement": "concentration at 22 h", "setting": "[7]; OCT1 1795G > A (rs6935207) AA, n=8", "value": "961 ± 401", "unit": "ng/mL"},
      {"measurement": "concentration at 22 h", "setting": "[7]; OCT1 1795G > A (rs6935207) AG, n=13", "value": "1860 ± 978", "unit": "ng/mL"},
      {"measurement": "concentration at 22 h", "setting": "[7]; OCT1 1795G > A (rs6935207) GG, n=8", "value": "1700 ± 890", "unit": "ng/mL"},
      {"measurement": "pH at which IM tablets dissolve rapidly", "setting": "[8]", "value": "≤ 5.5"},
      {"measurement": "GISTs patients developing secondary drug resistance", "setting": "GISTs; after 1–3 years of IM treatment", "value": "~85", "unit": "%"},
      {"measurement": "apoptosis rate", "setting": "[4]; GIST-T1 cells treated with IM alone vs control, P < 0.01", "value": "higher than that of the control group"},
      {"measurement": "longitudinal migration capacity", "setting": "[5]; 20 μM of IM for 48 h, P < 0.01", "value": "decreased significantly"},
      {"measurement": "number of colony formation", "setting": "[6]; IM intervention vs control", "value": "significantly less than the control group"},
      {"measurement": "proportion of G0/G1 phase", "setting": "GIST-T1 cells; exposed to IM vs control", "value": "higher proportion"}
    ]},
    {"smiles": "CNC(=O)c1cc(Oc2ccc(NC(=O)Nc3ccc(Cl)c(C(F)(F)F)c3)c(F)c2)ccn1", "note": "[regorafenib]", "values": [
      {"measurement": "median PFS", "setting": "GISTs; use after sunitinib resistance", "value": 4.8, "unit": "months"},
      {"measurement": "objective response rate", "setting": "GISTs; use after sunitinib resistance", "value": 5.5, "unit": "%"}
    ]},
    {"smiles": "CCn1c(=O)c(-c2cc(NC(=O)Nc3ccccc3)c(F)cc2Br)cc2cnc(NC)cc21", "note": "[ripretinib]", "values": [
      {"measurement": "median PFS", "setting": "GISTs; phase III trial", "value": 6.3, "unit": "months"},
      {"measurement": "objective response rate", "setting": "GISTs; phase III trial", "value": 9, "unit": "%"}
    ]}
  ]
}
